High-throughput results deposited in PubChem by several laboratories.
Most compounds without a hit are left out; they make up all but 2.5% or so of the library.
Arr AP2 block: blocks beta-arrestin peptide binding to AP2 adaptin; FITC-arrestin peptide / GST-AP2 beads, flow cytometry; AP2 beta2 appendage carries R879A mutation; inhibition, % at 10 µM; 340,000 tested, 0.31% active;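 active means inhibition above a set limit, near 3 SD of compounds lacking own fluorescence, cut at about 54% in these data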;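 further: plate controls were DMSO wells for no effect and 5 µM unlabelled arrestin peptide for full effect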
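System: GST-tagged AP2 beta2-adaptin appendage (R879A) on 4 µm glutathione beads / Reagent: FITC-arrestin peptide, 50 nM / Detection: HyperCyt-sampled flow cytometry, FL1 channel, ex 488/em 535 nm / Timing: 12 min plus 1 h, RT / Buffer or medium: PBS plus Tween 20 (0.05%) and BSA (0.1%)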
Beta2AR agonist: agonists of human beta-2 adrenergic receptor inducing internalization | P07550 | Am2.2-beta2AR cells, FAP receptor internalization, flow cytometry | response, % (test concentration not listed) | 340,000 tested, 0.43% active | AID 504454;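 active means response above a set limit, near 3 SD of response in nonfluorescent compounds, cut at about 42% in these data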
UHRF1 binding: human UHRF1 methylated DNA binding inhibitors | Q96T88 | UHRF1 binding to methylated oligo, TR-FRET | inhibition, % at 4.4 µM | 370,000 tested, 0.75% active; in the data active means inhibition above about 21%;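 further: UHRF1 SRA domain binding a hemimethylated CpG hairpin DNA probe; 0% = median of test compound wells and 100% = reference inhibitor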
Target sequence (Q96T88 whole entry, looked up, the tested form may be a part): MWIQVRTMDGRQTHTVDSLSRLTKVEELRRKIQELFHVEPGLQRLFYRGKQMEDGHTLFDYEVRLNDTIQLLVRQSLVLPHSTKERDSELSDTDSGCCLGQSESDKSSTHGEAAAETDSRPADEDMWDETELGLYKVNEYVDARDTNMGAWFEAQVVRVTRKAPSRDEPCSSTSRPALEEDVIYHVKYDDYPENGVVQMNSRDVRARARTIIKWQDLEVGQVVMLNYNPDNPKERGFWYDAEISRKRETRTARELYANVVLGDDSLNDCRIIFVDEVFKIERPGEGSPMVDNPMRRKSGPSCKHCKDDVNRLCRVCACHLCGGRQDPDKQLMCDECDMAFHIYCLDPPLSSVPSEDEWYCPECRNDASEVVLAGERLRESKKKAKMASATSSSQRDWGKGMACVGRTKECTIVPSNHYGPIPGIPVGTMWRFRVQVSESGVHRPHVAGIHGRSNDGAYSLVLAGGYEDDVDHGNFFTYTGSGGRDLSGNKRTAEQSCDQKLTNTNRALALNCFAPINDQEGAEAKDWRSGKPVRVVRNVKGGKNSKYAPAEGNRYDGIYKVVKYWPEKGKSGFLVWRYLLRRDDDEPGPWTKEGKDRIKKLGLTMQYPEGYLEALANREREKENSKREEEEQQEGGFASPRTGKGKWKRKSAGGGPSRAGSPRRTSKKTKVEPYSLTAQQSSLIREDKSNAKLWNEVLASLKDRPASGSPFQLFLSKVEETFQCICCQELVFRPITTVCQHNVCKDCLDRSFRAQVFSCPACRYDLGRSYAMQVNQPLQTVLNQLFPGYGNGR
MBD2 DNA inh: blocks human MBD2 binding to methylated DNA; Q9UBB5; TR-FRET, MBD2 binding to methylated oligonucleotide; inhibition, % at 4.4 µM; 370,000 tested, 0.31% active; in the data active means inhibition above about 13%
ABHD5-PLIN5 inh: blocks binding of human ABHD5 to perilipin-5. Q00G26+Q8WTS1. Split G. princeps luciferase complementation, luminescence, 4 h. inhibition, % at 4 µM. 360,000 tested, 0.78% active. AID 602281;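 active means inhibition above the mean inhibition across every tested compound plus 3 SD, cut at about 22% in these data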;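 further: 0% = DMSO only wells and the 100% control is not disclosed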
Rin1 Abl inh: blocks binding of human Rin1 to Abl; P00519+Q13671; TR-FRET Rin1/Abl binding, biochemical; inhibition, % at 7.35 µM; 360,000 tested, 0.4% active; AID 588664; in the data active means inhibition above about 5%, passing the limit was not always enough
ABHD5 PLIN5 conf: ABHD5-PLIN5 interaction inhibition, confirmed | biochemical ABHD5-PLIN5 interaction, luminescence | 2,200 tested, 67% active | inhibition, % at 4 µM | AID 651612 | shares compounds with ABHD5-PLIN5 inh; in the data active means inhibition above about 23%;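 further: 0% = DMSO vehicle wells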
HNF4 split-luc: active in HNF4 split-luciferase counter-screen for ABHD5-PLIN5 inhibitors | HNF4 dimerization, luminescence, biochemical | 2,200 tested, 77% active | inhibition, % at 4 µM | shares compounds with ABHD5-PLIN5 inh;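 active means mean inhibition across replicate wells exceeding the computed hit threshold, cut at about 13% in these data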;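 further: light from luciferase halves that rejoin when HNF4 fusion proteins dimerize; 0% = DMSO only wells and the 100% control is not given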
* hit, by the source's call; ! = a repeat was not active.

`O=C(Nc1ccn(CCCN2CCN(c3ccccc3)CC2)c(=O)n1)OCc1ccccc1` gave UHRF1 binding -2, MBD2 DNA inh 1, ABHD5-PLIN5 inh -8 and Rin1 Abl inh 3.
For Cc1ccc(-c2nc(C3CCCN(S(=O)(=O)c4cccs4)C3)no2)cc1 (stereo not drawn) the results were UHRF1 binding -1 and MBD2 DNA inh 1.
Screening Cc1ccc(CNC(=O)OC(C)(C)C)c(/C=C/S(=O)(=O)NC2CCCC2)c1 returned UHRF1 binding 3 and MBD2 DNA inh 4.
O=C1COc2ccc(C(=O)/C=C/c3ccccc3)cc2N1 was read as Arr AP2 block 3, Beta2AR agonist 3, UHRF1 binding 2, MBD2 DNA inh -2, ABHD5-PLIN5 inh 47*, Rin1 Abl inh -3, ABHD5 PLIN5 conf 77* and HNF4 split-luc 62*.
Screening Cc1ccc2c(c1)c(C1=c3ccccc3=NC1=O)c(O)n2C returned Arr AP2 block -1, Beta2AR agonist -3, UHRF1 binding 3, MBD2 DNA inh 1, ABHD5-PLIN5 inh 33*, Rin1 Abl inh -1, ABHD5 PLIN5 conf 88* and HNF4 split-luc 108*.
For CCOC(=O)[C@]12CCCC3=C1N(CCC3)C(=O)[C@@H](CC(=O)N1CCCC1)C2 the results were UHRF1 binding 1 and MBD2 DNA inh -5.
`C=CCn1c(SCc2c(Cl)cccc2Cl)nnc1-c1cccc(C)c1` gave UHRF1 binding 1 and MBD2 DNA inh -2.
CC(C)C[C@H]1CNC(=S)N1C[C@H]1CCCN1C[C@H](CC(C)C)N1C[C@H](Cc2ccc(O)cc2)N(CCc2ccccc2)C1=S was read as UHRF1 binding -1, MBD2 DNA inh 3, ABHD5-PLIN5 inh 26*, Rin1 Abl inh 8, ABHD5 PLIN5 conf 3 and HNF4 split-luc 11.
`CC1=NN(C(=O)c2ccc(Cn3nc(C)cc3C)o2)C(O)(C(F)(F)F)C1` (stereo not drawn) gave Arr AP2 block 9, Beta2AR agonist 0, UHRF1 binding -4, MBD2 DNA inh -6, ABHD5-PLIN5 inh 58*, Rin1 Abl inh 2, ABHD5 PLIN5 conf 6 and HNF4 split-luc -2.
CC(=O)Nc1cccc(C(=O)/C=C/c2ccc(F)cc2)c1 was read as Arr AP2 block -1, Beta2AR agonist 54*, UHRF1 binding -4, MBD2 DNA inh 4, ABHD5-PLIN5 inh 68*, Rin1 Abl inh -4, ABHD5 PLIN5 conf 88* and HNF4 split-luc 80*.
Screening C=C1C(=O)[C@@]23[C@H](O)C[C@@H]4C(C)(C)CC[C@H](O)[C@]4(C)[C@@H]2C[C@H](O)[C@@H]1[C@H]3O returned Arr AP2 block 24, Beta2AR agonist 9, UHRF1 binding 3, MBD2 DNA inh 1, ABHD5-PLIN5 inh 80*, Rin1 Abl inh 2, ABHD5 PLIN5 conf 89* and HNF4 split-luc 99*.
CCOC(=O)c1cc(-c2ccc(N3CCOCC3)cc2)nn1-c1ccccc1 was read as Arr AP2 block 18, Beta2AR agonist -7, UHRF1 binding 5, MBD2 DNA inh 3, ABHD5-PLIN5 inh -3 and Rin1 Abl inh 1.
C[N+]1=C(/C=C/Nc2ccccc2Cl)C(C)(C)c2ccccc21 was read as Arr AP2 block -14, Beta2AR agonist -14, UHRF1 binding -5, MBD2 DNA inh -3, ABHD5-PLIN5 inh -5 and Rin1 Abl inh -1.
`O=[N+]([O-])c1cccc(C2CC(c3ccccc3)=NN2c2ccccc2)c1` (stereo not drawn) gave Arr AP2 block 3, Beta2AR agonist 33, UHRF1 binding 4, MBD2 DNA inh -3, ABHD5-PLIN5 inh 8 and Rin1 Abl inh 0.
`CC1=C2NC(N)=[N+](Cc3ccc4c(c3)OCO4)CC2n2c(=O)n(-c3ccccc3)c(=O)n2C1` (stereo not drawn) gave UHRF1 binding 1 and MBD2 DNA inh -4.
C=C1C(=O)O[C@H]2C[C@H]1[C@@H](OC(C)=O)C/C(C)=C/CC/C(C)=C\CC[C@]2(C)O was read as Arr AP2 block -4, Beta2AR agonist 16, UHRF1 binding -2, MBD2 DNA inh 1, ABHD5-PLIN5 inh 71*, Rin1 Abl inh -3, ABHD5 PLIN5 conf 88* and HNF4 split-luc 64*.
For COc1ccc2oc(=O)c(-c3nnc(NCc4ccco4)s3)cc2c1 the results were Arr AP2 block 5, Beta2AR agonist 5, UHRF1 binding -18, MBD2 DNA inh -12, ABHD5-PLIN5 inh 60*, Rin1 Abl inh -5, ABHD5 PLIN5 conf 21 and HNF4 split-luc 43*.
CS(=O)(=O)c1ccc(C(=O)NCCN2C(=O)S/C(=C\c3cccnc3)C2=O)cc1[N+](=O)[O-] was read as Arr AP2 block -11, Beta2AR agonist -3, UHRF1 binding 4, MBD2 DNA inh 6, ABHD5-PLIN5 inh 56*, Rin1 Abl inh -2, ABHD5 PLIN5 conf 67* and HNF4 split-luc 44*.
For COc1ccccc1-c1cc(NC=O)c2ncc(-c3cccc(C(F)(F)F)c3)n2c1 the results were UHRF1 binding 0, MBD2 DNA inh -2, ABHD5-PLIN5 inh 9 and Rin1 Abl inh -6.
Screening COc1cccc(NC(=O)COc2coc(CN3CCN(c4ccccc4)CC3)cc2=O)c1 returned Arr AP2 block 11, Beta2AR agonist 3, UHRF1 binding -1, MBD2 DNA inh -7, ABHD5-PLIN5 inh 25*, Rin1 Abl inh 1, ABHD5 PLIN5 conf 7 and HNF4 split-luc 1.
`c1ccc2[nH]c(SCc3cn4cccnc4n3)nc2c1` gave Arr AP2 block -6, Beta2AR agonist -13, UHRF1 binding 5, MBD2 DNA inh 0, ABHD5-PLIN5 inh 2 and Rin1 Abl inh 3.
`c1ccc(Cn2c(SCC3CCCCC3)nnc2-c2cccnc2)cc1` gave UHRF1 binding 0 and MBD2 DNA inh -4.
For COc1cc(/C=C(\C#N)C(=O)N2CCOCC2)ccc1OCc1ccccc1 the results were Arr AP2 block -7, Beta2AR agonist 5, UHRF1 binding 3, MBD2 DNA inh 5, ABHD5-PLIN5 inh 1 and Rin1 Abl inh -1.
For CCOc1cccc2sc(N(CCCN(C)C)C(=O)c3ccc(S(=O)(=O)N(C)c4ccccc4)cc3)nc12 the results were Arr AP2 block 9, Beta2AR agonist 19, UHRF1 binding 0, MBD2 DNA inh -4, ABHD5-PLIN5 inh 27*, Rin1 Abl inh -5, ABHD5 PLIN5 conf 19 and HNF4 split-luc 12.
`CC(C)CSc1ncccc1-c1nc2ccccc2[nH]1` gave UHRF1 binding 0 and MBD2 DNA inh 3.
Screening CCOc1ccc(C(=O)N2CCCC2)cc1OC returned Arr AP2 block -9, Beta2AR agonist -3, UHRF1 binding 0, MBD2 DNA inh 5, ABHD5-PLIN5 inh 3 and Rin1 Abl inh -1.
